ChEMBL document CHEMBL3352401, “Synthesis and antiviral activity of new phenylimidazopyridines and N-benzylidenequinolinamines derived by molecular simplification of phenylimidazo[4,5-g]quinolines” (Eur J Med Chem, 2014)

How the values were obtained:
[1] = Antiviral activity against Bovine viral diarrhea virus 1-NADL ATCC VR-534 infected in MDBK cells assessed as protection from virus-induced cytopathogenicity after 3 to 4 days by MTT method; assay type: functional, cell-based; conditions: Bovine viral diarrhea virus isolates and strains, ATCC VR-534, MDBK
Method in brief: (§1)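 Confluent monolayers grown overnight (BHK-21 at 5×10⁴ cells/well for YFV and Reo-1; MDBK at 3×10⁴ cells/well for BVDV). Infection at m.o.i. 0.01 for 2 h in maintenance MEM-Earle with 0.5% inactivated FBS, then serial compound dilutions added. Viability read by MTT after 3–4 days at 37 °C. EC50 taken from linear regression against untreated controls.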

[2] = Cytotoxicity against mock-infected bovine MDBK cells assessed as reduction in proliferation after 72 hrs by MTT method; assay type: cell-based, Bos taurus; conditions: cattle
Method in brief: (§2)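 MDBK and BHK cells seeded at 6 × 10⁵ and 1 × 10⁶ cells/mL respectively. Medium was MEM-Earle with L-glutamine, 1 mM pyruvate and kanamycin, plus 10% horse serum (MDBK) or 10% FBS (BHK). Cells exposed to serial compound dilutions at 37 °C, 5% CO₂; MTT viability read at 72 h. CC50 by linear regression versus untreated controls.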

[3] = Cytotoxicity against mock-infected human MT4 cells assessed as reduction in proliferation after 96 hrs by MTT method; assay type: cell-based
Method in brief: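 Exponentially growing MT-4 cells seeded at 1 × 10⁵ cells/mL in RPMI-1640 with 10% FBS, penicillin and streptomycin. Held 96 h at 37 °C, 5% CO₂ with or without serial compound dilutions; viability by MTT. Compounds dissolved in DMSO at 100 mM stock, then diluted in medium. CC50 by linear regression.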

[4] = tested on: Human immunodeficiency virus 1; assay: Antiviral activity against HIV-13B infected in MT4 cells assessed as protection from virus-induced cytopathogenicity after 4 days by MTT method; assay type: functional, organism-based; conditions: Human immunodeficiency virus 1, 3B, MT4, 96 h
Method in brief: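 HIV-1 IIIB, taken from persistently infected H9/IIIB supernatant. MT-4 cells (1×10⁴/well) in RPMI with serial compound dilutions, infected with 100 CCID50 (m.o.i. 0.01). Viability by MTT after 4 days at 37 °C. EC50 = 50% protection from cytopathogenicity, by linear regression against untreated controls. Compounds kept as 100 mM DMSO stocks, diluted in medium.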

[5] = Cytotoxicity against mock-infected hamster BHK21 cells assessed as reduction in proliferation after 72 hrs by MTT method; assay type: cell-based, Mesocricetus auratus, BHK-21; method in brief: as §2
[6] = tested on: Yellow fever virus; assay: Antiviral activity against Yellow fever virus 17D Stamaril Pasteur J07B01 infected in BHK21 cells assessed as protection from virus-induced cytopathogenicity after 3 to 4 days by MTT method; assay type: functional, cell-based; conditions: Stamaril Pasteur J07B01, BHK-21; method in brief: as §1
[7] = Antiviral activity against Simian virus 12 3651 (ATCC VR- 214) infected in BHK21 cells assessed as protection from virus-induced cytopathogenicity after 3 to 4 days by MTT method; assay type: functional, cell-based; conditions: BHK-21; method in brief: as §1
[8] = Cytotoxicity against mock-infected African green monkey Vero 76 cells assessed as reduction in proliferation after 48 to 96 hrs by MTT method; assay type: cell-based; conditions: chlorocebus sabaeus, Vero 76 cells (mock-infected)
Method in brief: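 Vero-76 cells seeded at 4 × 10⁵ cells/mL in D-MEM with L-glutamine, kanamycin and 10% FBS. Incubated at 37 °C, 5% CO₂, with or without serial dilutions of compound; viability read by MTT after 48–96 h. Run in parallel with antiviral assays. CC50 obtained by linear regression of % of untreated control.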

[9] = tested on: Coxsackievirus B5; assay: Antiviral activity against Coxsackievirus B5 Faulkner (ATCC VR-185) infected in Vero 76 cells after 3 days by plaque reduction assays; assay type: functional, organism-based; conditions: Enterovirus B, Vero 76, 72 h
[10] = tested on: Human poliovirus 1 strain Sabin; assay: Antiviral activity against Poliovirus 1 strain Sabin ATCC VR-1562 infected in Vero 76 cells after 2 days by plaque reduction assays; assay type: functional, organism-based; conditions: Enterovirus C, ATCC VR-1562, Vero 76, 48 h
[11] = Antiviral activity against Human respiratory syncytial virus A2 ATCC VR-1540 infected in Vero 76 cells after 5 days by plaque reduction assays; assay type: functional, cell-based; conditions: ATCC VR-1540, Vero 76, 120 h
[12] = tested on: Vesicular stomatitis Indiana virus; assay: Antiviral activity against Vesicular stomatitis Indiana virus ATCC VR 158 infected in Vero 76 cells after 2 days by plaque reduction assays; assay type: functional, organism-based; conditions: ATCC VR 158, Vero 76, 48 h
[13] = Antiviral activity against Vaccinia virus Lister ATCC VR-1549 infected in Vero 76 cells after 3 days by plaque reduction assays; assay type: functional, cell-based; conditions: ATCC VR-1549, Vero 76, 72 h
[14] = tested on: Human alphaherpesvirus 1; assay: Antiviral activity against Human herpesvirus 1 strain KOS ATCC VR- 1493 infected in Vero 76 cells after 3 days by plaque reduction assays; assay type: functional, organism-based; conditions: Human alphaherpesvirus 1, KOS ATCC VR1493, Vero 76, 72 h

SMILES | EC50 [1] | CC50 at 72 h [2] | CC50 at 96 h [3] | EC50 [4] | CC50 at 72 h [5] | EC50 [6] | EC50 [7] | CC50 [8] | EC50 [9] | EC50 [10] | EC50 [11] | EC50 [12] | EC50 [13] | EC50 [14]
O=[N+]([O-])c1ccc(-c2nc3cc4cccnc4c(Cl)c3[nH]2)cc1 | 1.2 µM | > 100 µM | > 100 µM | > 100 µM | > 100 µM | > 100 µM | > 100 µM | > 100 µM | > 100 µM | > 100 µM | > 100 µM | > 100 µM | > 100 µM | > 44 µM
N#Cc1ccc(-c2nc3cccnc3[nH]2)cc1 | > 100 µM | > 100 µM | > 100 µM | > 100 µM | > 100 µM | > 100 µM | > 100 µM | > 100 µM | > 100 µM | > 100 µM | > 100 µM | > 100 µM | > 100 µM | > 100 µM
CC(=O)c1ccc(-c2nc3cccnc3[nH]2)cc1 | 65 µM | > 100 µM | > 100 µM | > 100 µM | > 100 µM | > 100 µM | > 100 µM | > 100 µM | > 100 µM | > 100 µM | > 100 µM | > 100 µM | > 100 µM | > 100 µM
CC(=O)c1ccc(-c2nc3cc(Br)cnc3[nH]2)cc1 | > 100 µM | > 100 µM | 28 µM | 28 µM | > 100 µM | > 100 µM | > 100 µM | 50 µM | > 50 µM | > 50 µM | > 50 µM | > 50 µM | > 50 µM | > 50 µM
FC(F)(F)c1ccc(-c2nc3cccnc3[nH]2)cc1 | > 100 µM | > 100 µM | > 100 µM | > 100 µM | > 100 µM | > 100 µM | > 100 µM | > 100 µM | 18 µM | > 100 µM | > 100 µM | > 100 µM | > 100 µM | > 100 µM
FC(F)(F)c1ccc(-c2nc3cc(Br)cnc3[nH]2)cc1 | > 100 µM | > 100 µM | > 100 µM | > 100 µM | > 100 µM | > 100 µM | > 100 µM | > 100 µM | > 100 µM | > 100 µM | > 100 µM | > 100 µM | 4 µM | > 100 µM
c1cnc2[nH]c(-c3ccoc3)nc2c1 | > 100 µM | > 100 µM | > 100 µM | > 100 µM | > 100 µM | > 100 µM | > 100 µM | > 100 µM | > 100 µM | > 100 µM | > 100 µM | > 100 µM | > 100 µM | > 100 µM
Brc1cnc2[nH]c(-c3ccoc3)nc2c1 | 40 µM | 40 µM | 20 µM | 20 µM | > 100 µM | > 100 µM | > 100 µM | 40 µM | > 40 µM | > 40 µM | > 40 µM | > 40 µM | > 40 µM | > 40 µM
c1cnc2[nH]c(C3CCCCC3)nc2c1 | > 100 µM | > 100 µM | > 100 µM | > 100 µM | > 100 µM | > 100 µM | > 100 µM | > 100 µM | 86 µM | > 100 µM | > 100 µM | > 100 µM | > 100 µM | > 100 µM
Brc1cnc2[nH]c(C3CCCCC3)nc2c1 | > 100 µM | > 100 µM | > 100 µM | > 100 µM | > 100 µM | > 100 µM | > 100 µM | > 100 µM | 20 µM | > 100 µM | > 100 µM | > 100 µM | 16 µM | > 100 µM
N#Cc1ccc(-c2nc3ccncc3[nH]2)cc1 | 9 µM | > 100 µM | > 100 µM | > 100 µM | > 100 µM | > 100 µM | > 100 µM | > 100 µM | > 100 µM | > 100 µM | > 100 µM | > 100 µM | 56 µM | > 100 µM
CC(=O)c1ccc(-c2nc3ccncc3[nH]2)cc1 | 7 µM | > 100 µM | > 100 µM | > 100 µM | > 100 µM | > 100 µM | > 100 µM | > 100 µM | > 100 µM | > 100 µM | > 100 µM | > 100 µM | > 100 µM | > 100 µM
N#Cc1ccc(/C=N/c2cc3cccnc3c(Cl)c2N)cc1 | 2 µM | > 100 µM | 46 µM | > 100 µM | > 100 µM | > 100 µM | > 100 µM | > 100 µM | 46 µM | > 100 µM | 26 µM | > 100 µM | > 100 µM | > 100 µM
Nc1c(/N=C/c2ccc(C(F)(F)F)cc2)cc2cccnc2c1Cl | 14 µM | > 100 µM | 49 µM | > 100 µM | > 25 µM | > 25 µM | > 25 µM | 90 µM | 29 µM | 57 µM | 12 µM | > 90 µM | > 90 µM | > 100 µM
Nc1c(/N=C/c2ccc([N+](=O)[O-])cc2)cc2cccnc2c1Cl | 1.7 µM | > 100 µM | 53 µM | > 100 µM | > 100 µM | > 100 µM | > 100 µM | > 100 µM | > 100 µM | > 100 µM | 14 µM | > 100 µM | 88 µM | > 100 µM
Nc1c(/N=C/c2ccc(C(F)(F)F)c([N+](=O)[O-])c2)cc2cccnc2c1Cl | 11 µM | > 100 µM | 20 µM | > 100 µM | > 100 µM | > 75 µM | > 100 µM | 90 µM | 16 µM | 22 µM | > 90 µM | > 90 µM | > 90 µM | > 100 µM
C[C@@]1(O)[C@H](O)[C@@H](CO)O[C@H]1n1ccc(N)nc1=O |  |  |  |  |  | > 100 µM | 16 µM |  |  |  |  |  |  | 
C[C@@]1(O)[C@H](O)[C@@H](CO)O[C@H]1n1cnc2c(=O)[nH]c(N)nc21 [2'-B-METHYL-GUANOSINE] | 1.1 µM | > 100 µM |  |  | > 100 µM |  |  |  |  |  |  |  |  | 
C#C[C@@]1(O)[C@H](O)[C@@H](CO)O[C@H]1n1ccc(N)nc1=O [2'-ETHYNYL-D-CYTIDINE] |  |  |  |  |  |  |  | > 100 µM |  | 23 µM |  |  |  | 
O=c1cnn([C@@H]2O[C@H](CO)[C@@H](O)[C@H]2O)c(=O)[nH]1 [6-AZAURIDINE] |  |  |  |  |  |  |  | ≥ 12.5 µM |  |  | 1.2 µM |  |  | 
Nc1nc2c(ncn2COCCO)c(=O)[nH]1 [ACYCLOVIR] |  |  |  |  |  |  |  | > 100 µM |  |  |  |  |  | 
Nc1ccn(C[C@@H](CO)OCP(=O)(O)O)c(=O)n1 [CIDOFOVIR] |  |  |  |  |  |  |  | > 100 µM |  |  |  |  | 19 µM | 
